Drug excretion, Drug metabolism and bioavailability data for two molecules are collected here from ChEMBL document CHEMBL3526127, “Absorption, elimination, and metabolism of CS-1036, a novel α-amylase inhibitor in rats and monkeys, and the relationship between gastrointestinal distribution and suppression of glucose absorption” (Drug Metab Dispos, 2013).

Series [1] in a line: Drug excretion in F344 rat feces at 1 mg/kg, po administered as single dose after 24 hrs by scintillation counting method. The settings on record: in vivo. It is filed as ADME, organism-based. Also noted: dose 1 mg/kg, route oral. Put shortly: (§1)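 [14C]-labelled drug (1 mg/kg, 42.2 µCi/kg) was given orally to fasted F344 rats (164–168 g, n = 3). Urine and feces were collected to 24 h; feces were homogenized in 9 volumes of water, combusted and counted. Parent fraction came from the excreted radioactivity times the radio-HPLC (HILIC) peak-area ratio; mean ± S.D.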

Series [2] can be described thus: Drug metabolism in anaerobic culture broth of F344 rat cecal content assessed as 1,4-dideoxy-1,4-imino-D-arabinitol formation at 63.5 uCi/ml after 24 hrs at 35 degC by LC-MS/MS method. It is filed as ADME.
The nature of series [3]: Drug excretion in F344 rat urine at 1 mg/kg, po administered as single dose after 24 hrs by scintillation counting method. The arrangement: dose 1 mg/kg, route oral. The note with it: in vivo. It is filed as ADME, organism-based. Put shortly: as §1
Series [4] can be described thus: Oral bioavailability in F344 rat at 3 mg/kg administered as single dose by LC-MS/MS method. It is filed as ADME, organism-based. The settings on record: in vivo. Put shortly:
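Male F344 rats (146–185 g) and male cynomolgus monkeys (3.48–4.29 kg), n = 4 each, fasted overnight, received single iv or oral doses of 0.3, 1.0, 3.0 or 10.0 mg/kg. Monkeys had 2-week washouts between doses. Plasma was sampled to 48 h and assayed by LC-MS/MS with deuterated internal standard. Noncompartmental analysis: tmax observed; t1/2 by regression on ≥3 terminal log points; Vss = dose·AUMC/(AUC0–inf)²; Foral = oral/iv AUC0–inf at the same dose.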

Regarding `C[C@H]1O[C@@H](O[C@H]2[C@H](O)[C@@H](O)[C@@H](O[14C@H]3[14C@H](O)[14CH2]N[14C@@H]3[14CH2]O)O[C@@H]2CO)[C@H](O)[C@@H](O)[C@@H]1O`, the Drug excretion in series [1] was 70.3%; in series [3], 1.4%. In series [2], the Drug metabolism result is on record as “metabolite_detected”.
Molecule `C[C@H]1O[C@@H](O[C@H]2[C@H](O)[C@@H](O)[C@@H](O[C@H]3[C@H](O)CN[C@@H]3CO)O[C@@H]2CO)[C@H](O)[C@@H](O)[C@@H]1O` registered a bioavailability in series [4] of 1.73%.

For orientation: bioavailability means the share of a dose that reaches the circulation, judged against a reference dose that is usually intravenous. Low readings indicate little systemic uptake, high ones much systemic uptake.
